Columns and labels:
[1] = target: T1, DLD-1 GLUT1 knock out (for GLUT3) (Homo sapiens, UniProt P11169); assay: [3H]-2DG uptake in DLD-1 GLUT1 knock out cells; type: cell-based; details: DLD-1 GLUT1 knock out vs wild type
T1 sequence (P11169 1-496): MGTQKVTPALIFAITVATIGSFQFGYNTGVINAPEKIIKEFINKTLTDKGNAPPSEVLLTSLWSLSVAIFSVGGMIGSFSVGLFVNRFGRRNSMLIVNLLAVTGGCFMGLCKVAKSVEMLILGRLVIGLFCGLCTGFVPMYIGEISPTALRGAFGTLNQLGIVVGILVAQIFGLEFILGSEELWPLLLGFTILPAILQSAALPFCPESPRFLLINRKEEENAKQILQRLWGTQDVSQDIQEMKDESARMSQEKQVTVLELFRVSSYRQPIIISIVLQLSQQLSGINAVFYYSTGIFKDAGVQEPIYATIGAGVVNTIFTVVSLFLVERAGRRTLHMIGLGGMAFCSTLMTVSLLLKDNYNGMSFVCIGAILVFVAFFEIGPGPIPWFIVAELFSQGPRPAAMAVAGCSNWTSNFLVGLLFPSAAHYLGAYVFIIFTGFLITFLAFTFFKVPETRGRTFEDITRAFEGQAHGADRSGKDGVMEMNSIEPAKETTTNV
Procedure, shortened: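 Isogenic DLD-1 lines were run in parallel: wild type (GLUT1) and GLUT1 knockout (GLUT3). Each was treated with test compound, BAY-876 (GLUT1-specific reference) or cytochalasin B (non-specific GLUT inhibitor), then [3H]-2DG uptake was assessed.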

GLUT1 = target: T2, GLUT1 (Homo sapiens, UniProt P11166); assay: rapafucin 3D microarray screen with GLUT1-containing cell lysate; type: binding; details: hit when SBR greater than 3; GLUT1-containing HEK293T lysate
T2 sequence (P11166 1-492): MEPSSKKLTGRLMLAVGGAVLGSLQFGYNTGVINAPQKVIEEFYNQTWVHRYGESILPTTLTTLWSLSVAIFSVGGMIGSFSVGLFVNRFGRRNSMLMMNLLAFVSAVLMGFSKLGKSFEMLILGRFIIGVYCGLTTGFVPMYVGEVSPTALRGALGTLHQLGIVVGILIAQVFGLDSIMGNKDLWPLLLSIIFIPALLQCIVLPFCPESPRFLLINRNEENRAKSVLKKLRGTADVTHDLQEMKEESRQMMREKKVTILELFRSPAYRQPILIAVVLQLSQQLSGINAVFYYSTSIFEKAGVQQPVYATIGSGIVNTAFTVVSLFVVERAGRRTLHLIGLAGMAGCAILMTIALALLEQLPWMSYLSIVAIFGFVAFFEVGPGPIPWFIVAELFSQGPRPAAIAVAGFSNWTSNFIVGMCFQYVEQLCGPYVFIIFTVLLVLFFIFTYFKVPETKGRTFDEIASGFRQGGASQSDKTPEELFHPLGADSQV
Procedure, shortened: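 HEK293T cells stably overexpressing GLUT1 gave a detergent-solubilised lysate. This was incubated on rapafucin arrays printed on a diazirine 3D copolymer surface (PEGMA:DMAEMA 8:2; ATRP initiator:propionyl bromide 1:100). Unbound protein was washed off, and bound GLUT1 was detected with anti-GLUT1 antibody plus Cy5 secondary on a microarray scanner. BAY-876 served as positive control.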

MCF-7 cells = assay: FKBP ligand competition in [3H]-2DG uptake assay in MCF-7 cells; type: cell-based, human; details: 20 μM with 100nM of RgA
Procedure, shortened: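 MCF-7 cells were exposed to test compound at 100 nM together with 20 μM FK506, 20 μM rapamycin, or their combinations, with each agent also given alone. [3H]-2DG uptake was then measured to test whether excess FKBP-binding ligands antagonise inhibition of glucose uptake.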

| signal-to-background ratio (SBR), positive hit on 3D rapafucin microarray (GLUT1) | Compound | inhibitory activity on [3H]-2DG uptake in GLUT1 knock out cells [1] | effect on the inhibitory activity of RgA in the [3H]-2DG uptake assay (MCF-7 cells) |
| --- | --- | --- | --- |
| identified | Cc1c(NC(=O)c2cc(C(N)=O)nc3cc(F)ccc23)c(C(F)(F)F)nn1Cc1ccc(C#N)cc1 [BAY-876] | lost its inhibitory activity | – |
| – | C=CC[C@@H]1/C=C(\C)C[C@H](C)C[C@H](OC)[C@H]2O[C@@](O)(C(=O)C(=O)N3CCCC[C@H]3C(=O)O[C@H](/C(C)=C/[C@@H]3CC[C@@H](O)[C@H](OC)C3)[C@H](C)[C@@H](O)CC1=O)[C@H](C)C[C@@H]2OC [FK506] | – | negligible effect |
| – | C=C1[C@@H](C)[C@H]2[C@H](Cc3ccccc3)NC(=O)[C@]23OC(=O)/C=C/[C@H](O)CCC[C@@H](C)C/C=C/[C@H]3[C@@H]1O [cytochalasin B] | maintained its inhibitory activity | – |
| – | CO[C@H]1C[C@@H]2CC[C@@H](C)[C@@](O)(O2)C(=O)C(=O)N2CCCC[C@H]2C(=O)O[C@H]([C@H](C)C[C@@H]2CC[C@@H](O)[C@H](OC)C2)CC(=O)[C@H](C)/C=C(\C)[C@@H](O)[C@@H](OC)C(=O)[C@H](C)C[C@H](C)/C=C/C=C/C=C/1C [rapamycin] | – | negligible effect |

Source: publication PMC6861656 (Angewandte Chemie (International ed. in English), 2019)
